SENP6 inh: blocks the human protease SENP6 | Q9GZR1 | Recombinant SENP6 catalytic domain, aminoluciferin luminescence | inhibition, % at 10 µM | 330,000 compounds, 1.8% hits | AID 2599;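 active means inhibition above about 50% at the single tested dose, limit read from the data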;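 further: plate controls were DMSO wells with enzyme for no effect and DMSO wells lacking enzyme for full effect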
SENP8 block-1: blocks human SENP8 cleavage of Nedd8 substrate; Q96LD8; recombinant SENP8, Nedd8 substrate fluorescence; inhibition, % at 20 µM; 360,000 compounds, 0.64% hits; in the data active means inhibition mostly above about 40%, no sharp cut-off; inactive means mostly below about 27%
Target sequence (Q96LD8 whole entry, looked up): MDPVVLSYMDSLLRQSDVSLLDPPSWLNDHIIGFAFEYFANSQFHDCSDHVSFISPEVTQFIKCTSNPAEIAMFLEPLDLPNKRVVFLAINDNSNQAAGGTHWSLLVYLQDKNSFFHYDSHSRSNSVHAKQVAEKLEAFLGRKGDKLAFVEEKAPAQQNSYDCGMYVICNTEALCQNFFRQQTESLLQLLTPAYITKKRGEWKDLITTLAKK
SENP7 inh: inhibitors of human SENP7 protease; Q9BQF6; recombinant SENP7, Z-RLRGG-aminoluciferin luminescence, 40 min; inhibition, % at 5 µM; 330,000 compounds, 1.5% hits; AID 434973;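 active means inhibition above about 50% at the single test dose, limit read from the data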;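 further: plate controls were DMSO with enzyme for no effect and no enzyme buffer wells for full effect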
SENP1 inh: inhibitors of human SENP1 SUMO protease catalytic domain | inhibition, % at 10 µM | recombinant SENP1 catalytic domain, CyPet-SUMO1-YPet FRET cleavage | AID 624204 | Q9P0U3 | 360,000 compounds, 0.21% hits;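 active means inhibition at least 30% at 10 µM, raw YFP signal under a set limit, fluorescence ratio 0.5 to 1.5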;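 further: 0% = enzyme with DMSO and 100% = no enzyme wells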
Target sequence (Q9P0U3 419-644 limits assumed): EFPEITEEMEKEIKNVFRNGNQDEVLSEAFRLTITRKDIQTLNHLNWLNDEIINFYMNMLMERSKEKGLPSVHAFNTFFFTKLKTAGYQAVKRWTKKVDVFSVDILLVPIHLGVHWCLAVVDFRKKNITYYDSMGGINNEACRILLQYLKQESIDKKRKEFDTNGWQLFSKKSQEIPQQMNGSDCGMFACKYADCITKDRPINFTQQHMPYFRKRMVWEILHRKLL
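Assay system: hSENP1 catalytic domain, recombinant. Amount: SENP1 enzyme, 20 pM final. Schedule: 50 min reaction, RT, dark. Technique: FRET, CFP and YFP emission. Control set: no-enzyme wells low, DMSO-plus-enzyme wells high control.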
SENP8 block-2: inhibitors of human SENP8 protease. purified SENP8, Z-RLRGG-aminoluciferin cleavage, luminescence. inhibition, % at 10 µM. 330,000 compounds, 1.2% hits. AID 2540; in the data active means inhibition above about 50%
UCH37 DUB inh: human UCH37 deubiquitinating enzyme inhibition. Q9Y5K5. purified proteasome/UCH37, Ub-AMC cleavage fluorescence. inhibition, % (no concentration beside the values). 330,000 compounds, 0.33% hits;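 active means mean inhibition over replicate wells above about 20%, limit read from the data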;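 further: 0% = compound-free wells with enzyme and 100% = wells lacking proteasome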
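system = Proteasome-associated human UCH37 deubiquitinase | amount = 0.15 nM proteasome as dispensed | medium = pH 7.4 Tris-HCl (50 mM) with ovalbumin, ATP-MgCl2, DTT | incubation = 30 min preincubation with enzyme, 25 min cleavage at room temperature | detection = AMC fluorescence 355/460 nm | read-out basis = percent inhibition | controls = no-proteasome and no-compound wells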
SENP8 inh conf: SENP8 (human) inhibition, single concentration confirmation | purified SENP8, Nedd8-AMC/pro-Nedd8 cleavage fluorescence, 30 min | inhibition, % at 25 µM | shares compounds with SENP8 block-1 | 1,400 compounds, 15% hits; in the data active means inhibition mostly above about 39%, no sharp cut-off; inactive means mostly below about 34%
Numbers without * were called inactive; . = no result shown. The list is not random: actives were taken first. Their share in the collection is about 2.6%.

SMILES	SENP6 inh	SENP8 block-1	SENP7 inh	SENP1 inh	SENP8 block-2	UCH37 DUB inh	SENP8 inh conf
O=C(NCc1ccc2c(c1)OCO2)C(c1ccco1)N(C(=O)c1csnn1)c1ccccc1 (stereo not drawn)	-5	41*	-2	1	8	3	1
Cc1c(C(=O)Nc2nc3ccccc3[nH]2)oc2ccc(Br)cc12	-28	-158	48	-2	-4	-8	.
Cc1ccc(NC(=O)NC2(C(=O)NCc3ccco3)CCCCC2)cc1	-2	40*	-3	3	-7	1	12
Fc1ccc(OCc2cc(-c3ccccc3)no2)cc1	5	-1	20	2	1	0	.
O=C(NN=C/C(Cl)=C/c1ccccc1)c1ccccn1	.	.	.	.	.	5	.
CC(=O)Nc1ccc(Nc2ccc3nonc3c2[N+](=O)[O-])cc1	5	31	-12	4	-1	9	.
C=CCC(C(=O)OC)(C(=O)OC)c1ccc([N+](=O)[O-])cc1[N+](=O)[O-]	18	42*	3	2	0	1	11
CC1=NN(c2ccccc2)C(=O)C1C(=O)c1cc([N+](=O)[O-])cc([N+](=O)[O-])c1 (stereo not drawn)	17	51*	-10	2	-6	3	-5
CCCOc1ccc(C=c2sc3nc(-c4ccco4)nn3c2=O)cc1OCC	.	.	.	.	.	3	.
O=C(COc1ccccc1)NN=Cc1ccc2c(c1)OCO2	.	.	.	.	.	3	.
O=C(NC1CCCCC1)C(c1ccnc2ccccc12)N1CCc2ccccc2C1 (stereo not drawn)	.	51*	.	-11	.	.	91*
CCC(C)[C@@H](N)C(=O)NN=Cc1ccc2ncccc2c1 (stereo partly drawn)	.	.	.	.	.	4	.
Cc1cc(Cl)ccc1NNC(N)=S	-13	61*	14	1	-8	1	-8
COc1ccccc1NC(=O)COC(=O)c1ccccc1OCC(=O)Nc1ccc(SC(F)F)cc1	-10	9	-4	1	-5	2	.
COc1ccc(C=NN2CCN(Cc3ccccc3Cl)CC2)cc1	.	.	.	.	.	4	.
COc1ccc(C(=O)N[C@H](C(=O)Nc2nc3ccccc3[nH]2)C(C)C)cc1	-21	7	5	-1	5	4	.
CC1CCCN(c2ccc(C(=O)Nc3ccc4c(c3)OCO4)cc2[N+](=O)[O-])C1 (stereo not drawn)	-5	43*	7	2	-1	6	22
CC(Nc1cc(N2CCCC2)ccc1[N+](=O)[O-])c1ccccc1 (stereo not drawn)	7	45*	1	2	-2	5	-2
Cc1nc(S/C(=C/c2ccc(-c3ccc(C(=O)O)cc3)o2)C(=O)O)n[nH]1	6	-52	4	-36	6	.	.
CC(CC(=O)Nc1c(Cl)cccc1C(F)(F)F)=NNC(=O)c1cnccn1	.	.	.	.	.	2	.
COc1ccc(C=NNC(=O)c2ccccc2Br)cc1COc1c(F)c(F)cc(F)c1F	.	.	.	.	.	0	.
O=C(CN1CCc2ccccc2C1)N1CCN(S(=O)(=O)c2ccccc2)CC1	0	46*	0	-5	5	4	6
C=CCN1C(=O)C2(C(C(=O)c3ccc(C)o3)=C(O)C(=O)N2CCCN2CCOCC2)c2ccccc21 (stereo not drawn)	13	0	0	-1	-4	7	.
COc1cc(N(C)C)c([N+](=O)[O-])cc1C(=O)NC(C)CNc1ccc([N+](=O)[O-])cc1Cl (stereo not drawn)	-22	42*	-8	-2	-13	0	26
Cc1cc(C)n(-c2ccc(C(=O)OCC(=O)Nc3ccc(S(=O)(=O)N4CCCCC4)cc3)cc2)n1	-11	48*	-2	1	-11	-1	17
SMILES	SENP6 inh	SENP8 block-1	SENP7 inh	SENP1 inh	SENP8 block-2	UCH37 DUB inh	SENP8 inh conf
COc1ccc(-n2c(C)nn(C)c2=O)cc1	-5	4	-6	3	-7	1	.
CCC(=O)NC(=S)Nc1ccc(NC(=O)c2ccc([N+](=O)[O-])cc2Cl)cc1	5	43*	1	4	7	8	8
O=C(CCS(=O)(=O)Cc1ccccc1F)N1CCc2ccccc2C1	5	67*	0	1	4	1	75*
O=[N+]([O-])c1ccc(Nc2ccccc2)c2nonc12	-3	49*	1	21	-9	.	17
Cc1cc2ccccn2c1C(=O)c1ccccc1F	-12	41*	-1	1	6	-18	-5
COc1ccccc1/C=C\C=Nn1c(C2CCCCC2)n[nH]c1=S	.	.	.	.	.	8	.
